# Measurements gathered from unrelated publications.
# Target: Serine/threonine-protein kinase DCLK2 (DCLK2, Homo sapiens, UniProt Q8N568)
# Sequence (Q8N568 1-766, as in one of the studies): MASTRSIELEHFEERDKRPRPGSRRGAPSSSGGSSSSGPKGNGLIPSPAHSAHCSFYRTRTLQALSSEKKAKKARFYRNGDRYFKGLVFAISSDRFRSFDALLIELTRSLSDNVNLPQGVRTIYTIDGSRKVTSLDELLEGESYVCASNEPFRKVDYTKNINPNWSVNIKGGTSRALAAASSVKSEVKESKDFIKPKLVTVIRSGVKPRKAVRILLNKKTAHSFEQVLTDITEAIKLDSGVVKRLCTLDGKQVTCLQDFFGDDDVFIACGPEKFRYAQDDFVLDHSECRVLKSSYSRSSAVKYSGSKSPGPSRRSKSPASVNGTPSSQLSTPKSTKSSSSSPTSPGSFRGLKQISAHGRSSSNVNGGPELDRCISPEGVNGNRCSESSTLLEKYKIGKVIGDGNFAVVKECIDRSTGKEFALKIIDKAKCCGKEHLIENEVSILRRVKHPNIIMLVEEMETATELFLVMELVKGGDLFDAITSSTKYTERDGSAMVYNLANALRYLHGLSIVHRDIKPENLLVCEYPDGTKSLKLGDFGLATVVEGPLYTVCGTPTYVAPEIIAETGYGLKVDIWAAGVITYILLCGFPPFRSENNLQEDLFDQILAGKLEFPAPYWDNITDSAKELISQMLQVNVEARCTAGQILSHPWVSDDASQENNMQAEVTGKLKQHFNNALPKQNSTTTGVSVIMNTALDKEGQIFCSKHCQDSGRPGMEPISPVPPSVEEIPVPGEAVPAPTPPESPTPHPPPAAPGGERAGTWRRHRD
SMILES,assay,setting,measurement,result
N#CCCc1ccc2c(c1)-c1[nH]c3ccc([N+](=O)[O-])cc3c1CC(=O)N2,cell-free assay,0.5 µM,remaining signal,104%
CO[C@H]1CC[C@H](CNc2ccc(S(=O)(=O)NC(=O)c3ccc(N4CCN(CC5=C(c6ccc(Cl)cc6)CC(C)(C)CC5)CC4)cc3Oc3cnc4[nH]ccc4c3)cc2[N+](=O)[O-])CC1,"cell-free assay, competition with immobilised ligand",1 µM,remaining binding,100%
CC/C(=N\NC(=O)NCc1cccc(O)c1)c1ccc(O)c(C)c1O,"enzyme activity, inhibitor",0.1 µM,inhibition,-8.9%
Cn1nc(C(=O)NCc2ccc(C(=O)O)cc2)cc1-c1ccc2[nH]ccc2c1,"cell-free assay, competition with immobilised ligand",0.1 µM,remaining binding,92%
Cn1cncc1C1=CN(c2ncnc3[nH]cnc23)CCS1,"enzyme activity, inhibitor, radiometric",50 nM,inhibition,12.8%
CC(C)(O)[C@H]1CC[C@H](Nc2ccc3ncc(-c4cccc(C(F)(F)F)c4)n3n2)CC1,"enzyme activity, inhibitor",1 µM,remaining activity,95.3%
COc1cc2ncnc(Nc3ccc(Oc4ccccc4)c(C)c3C)c2cc1OC,"enzyme activity, inhibitor",1 µM,inhibition,3%
CCS(=O)(=O)c1cc2cc(C[C@@](O)(CC(C)(C)c3ccc(F)cc3C(N)=O)C(F)(F)F)[nH]c2cn1,"cell-free assay, competition with immobilised ligand",1 µM,remaining binding,100%
Cc1ccc(Nc2nccc(N(C)c3ccc4c(C)n(C)nc4c3)n2)cc1S(N)(=O)=O,"enzyme activity, inhibitor",0.3 µM,inhibition,-2%
CC(C)(C)c1nc(-c2cccc(NS(=O)(=O)c3c(F)cccc3F)c2F)c(-c2ccnc(N)n2)s1,"enzyme activity, inhibitor, radiometric",1 µM,remaining activity,77%
Nc1cnc(N2CCc3cc(S(=O)(=O)Nc4c(F)cc(Cl)cc4F)cc(N4CCCC4=O)c32)nc1,"cell-free assay, competition with immobilised ligand",1 µM,remaining binding,100%
CCN(CC)CCNC(=O)c1c(C)[nH]c(/C=C2\C(=O)Nc3ccc(F)cc32)c1C,"enzyme activity, inhibitor",0.3 µM,inhibition,-2%
Cc1cnc(NC2CCOCC2)nc1-n1cnc(C(=O)NC(CN)c2cc(F)cc(Cl)c2)c1 (stereo not shown),"enzyme activity, inhibitor, radiometric",1 µM,remaining activity,83%
CNc1cccc2cc(C(=O)Nc3ccc(C(=O)O)cc3)c(=O)[nH]c12,"enzyme activity, inhibitor",10 µM,inhibition,-1.4%
CCCS(=O)(=O)Nc1ccc(F)c(C(=O)c2c[nH]c3ncc(-c4ccc(Cl)cc4)cc23)c1F,"enzyme activity, inhibitor",1 µM,inhibition,< 10%
Cc1ccc(NC(=O)c2ccc(C)c(C(F)(F)F)c2)cc1C#Cc1nn(C2CCC(O)CC2)c2ncnc(N)c12 (stereo not shown),cell-free assay,10 µM,remaining signal,102%
COc1cc2c(N3CCN(C(=O)Nc4ccc(OC(C)C)cc4)CC3)ncnc2cc1OCCCN1CCCCC1,cell-free assay,0.5 µM,remaining signal,103%
CNC(=O)Nc1ccc2c(c1)CC[C@@]21OC(=O)N(CC(=O)N(Cc2ccc(F)cc2)[C@@H](C)C(F)(F)F)C1=O,"cell-free assay, competition with immobilised ligand",1 µM,remaining binding,70%
O=C(Nc1cnn(-c2csc(C(=O)NC3COC3)c2)c1)Nc1c(F)cccc1Cl,"enzyme activity, inhibitor",5 µM,remaining activity,94.3%
CN1CC(Oc2cnc(C#N)cc2-c2ccn3nc(NC(=O)C4CC4)cc3c2)C1,"enzyme activity, inhibitor",1 µM,inhibition,-1%
CS(=O)(=O)NCC[C@H](NC(=O)c1cncc2c1cnn2-c1ccc(F)cc1)c1ccnc(S(C)(=O)=O)c1,"cell-free assay, competition with immobilised ligand",1 µM,remaining binding,100%
C[S+]([O-])c1ccc(-c2nc(-c3ccncc3)c(-c3ccc(F)cc3)[nH]2)cc1 (stereo not shown),cell-free assay,0.5 µM,remaining signal,99.8%
